Results on 21 compounds are retold here after ChEMBL document CHEMBL4373640, “Synthesis and antitumor activity of aza-brazilan derivatives containing imidazolium salt pharmacophores” (Medchemcomm, 2019).

One assay deals with SW480. Description: Cytotoxicity against human SW480 cells assessed as reduction in cell viability after 48 hrs by MTS assay. The assay is classed as functional, cell-based. Conditions: SW480, 48 h. In outline: (§1)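 Cells (5 × 10^3 per well) were plated 12 h before treatment, then exposed continuously to compound for 48 h. MTS was added, with 1–4 h incubation at 37 °C and OD read at 490 nm. IC50 is the concentration cutting OD by 50% versus untreated cells, taken from dose–response curves. Values are the mean of three independent determinations.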
(Formazan colour is commonly taken as a measure of viable cells.)

In a further assay the test system is A549. In words: Cytotoxicity against human A549 cells assessed as reduction in cell viability after 48 hrs by MTS assay. The assay is classed as functional, cell-based. Conditions: A549, 48 h. The gist of the method: as §1
Assay [1] in a line: Cytotoxicity against human SMMC-7221 cells assessed as reduction in cell viability after 48 hrs by MTS assay. To be noted: SMMC-7221, 48 h. Format: functional, cell-based. In outline:
as §1

The subject of assay [2] is MCF7. In words: Cytotoxicity against human MCF7 cells assessed as reduction in cell viability after 48 hrs by MTS assay. Format: functional, cell-based. To be noted: MCF7, 48 h. In outline:
as §1

For assay [3], the system named is MCF7. Description: Potency index, ratio of cisplatin IC50 to compound IC50 for cytotoxicity against human MCF7 cells by MTS assay. The assay is classed as functional.

Consider `COc1ccc(C(=O)C[n+]2c(C)n(CCCN3C[C@@H]4Cc5cc(OC)c(OC)cc5[C@@H]4c4cccc(OC)c43)c3ccccc32)cc1`, for which the IC50 in the assay on SW480 turned out to be 2340 nM; in the assay on A549, 14400 nM; in assay [1], 5360 nM; in the assay with MCF7 [2], 3360 nM.
Take `COc1cc2c(cc1OC)[C@@H]1c3cccc(OC)c3N(CCCn3c(C)[n+](Cc4ccc(C)cc4)c4ccccc43)C[C@@H]1C2`: the IC50 in the assay on SW480 amounted to 3510 nM; in the assay with A549 it was 14400 nM; in assay [1], 6490 nM; in the assay with MCF7 [2] it was 5540 nM.
On to `COc1ccc(C(=O)C[n+]2c(C)n(CCCN3C[C@@H]4Cc5ccccc5[C@@H]4c4cccc(OC)c43)c3ccccc32)cc1`, for which the IC50 in the assay with SW480 stood at 1270 nM; with A549 it was 3650 nM; in assay [1], 1320 nM; in the assay on MCF7 [2] it was 400 nM.
Consider `COc1cccc2c1N(CCCn1c(C)[n+](Cc3ccc(C)cc3)c3ccccc31)C[C@@H]1Cc3ccc(Br)cc3[C@H]21`, for which the IC50 was determined as 1620 nM with SW480, 1420 nM with A549, 980 nM in assay [1] and 1080 nM in the assay with MCF7 [2].
Consider `COc1cc2c(cc1OC)[C@@H]1c3cccc(OC)c3N(C(=O)CCn3c(C)[n+](CC(=O)c4ccc5ccccc5c4)c4ccccc43)C[C@@H]1C2`, for which the IC50 in the assay on SW480 was 3790 nM; with A549, 9290 nM; in assay [1], 6530 nM; in the assay on MCF7 [2] it was 4670 nM.
Consider `COc1cccc2c1N(CCCn1c(C)[n+](CC(=O)c3ccc4ccccc4c3)c3ccccc31)C[C@@H]1Cc3ccc(Br)cc3[C@H]21`, for which the IC50 came out at 1260 nM with SW480, 1610 nM with A549, 1120 nM in assay [1] and 950 nM with MCF7 [2].
The corresponding values for `COc1cc2c(cc1OC)[C@@H]1c3cccc(OC)c3N(C(=O)CCn3cnc4cc(C)c(C)cc43)C[C@@H]1C2` are more than 20000 nM, more than 20000 nM, more than 20000 nM and more than 20000 nM.
As for `COc1cccc2c1N(CCCn1c[n+](CC(=O)c3ccc4ccccc4c3)c3cc(C)c(C)cc31)C[C@@H]1Cc3ccc(Br)cc3[C@H]21`, the IC50 amounted to 4260 nM in the assay with SW480, 3480 nM in the assay on A549, 1350 nM in assay [1] and 1580 nM with MCF7 [2].
The corresponding values for `COc1cc2c(cc1OC)[C@@H]1c3cccc(OC)c3N(C(=O)CCn3c(C)nc4ccccc43)C[C@@H]1C2` are more than 20000 nM, more than 20000 nM, more than 20000 nM and more than 20000 nM.
On the same counts, the results for `COc1cccc2c1N(C(=O)CCn1c(C)[n+](Cc3ccc(C)cc3)c3ccccc31)C[C@@H]1Cc3ccccc3[C@H]21` are 1570 nM, 6270 nM, 2040 nM and 1570 nM.
For `COc1cccc2c1N(CCCn1c[n+](CC(=O)c3ccc4ccccc4c3)c3cc(C)c(C)cc31)C[C@@H]1Cc3ccccc3[C@H]21`, the half-maximal inhibitory concentration (IC50) amounted to 1460 nM in the assay with SW480, 1470 nM in the assay with A549, 1090 nM in assay [1] and 910 nM in the assay with MCF7 [2].
On the same counts, the results for `COc1ccc(C(=O)C[n+]2cn(CCCN3C[C@@H]4Cc5ccccc5[C@@H]4c4cccc(OC)c43)c3cc(C)c(C)cc32)cc1` are 1730 nM, 1400 nM, 1420 nM and 1260 nM.
In the case of `COc1cccc2c1N(CCCn1cnc3cc(C)c(C)cc31)C[C@@H]1Cc3ccccc3[C@H]21`, the IC50 (in the assay on SW480; in the assay with A549; in assay [1]; with MCF7 [2]) was more than 20000 nM each time.
In the case of `COc1ccc(C(=O)C[n+]2cn(CCCN3C[C@@H]4Cc5ccc(Br)cc5[C@@H]4c4cccc(OC)c43)c3cc(C)c(C)cc32)cc1.[Br-]`, the IC50 in the assay on SW480 was found to be 1400 nM; in the assay with A549 it was 1530 nM; in assay [1], 890 nM; with MCF7 [2], 350 nM. In the assay with MCF7 [3], the “Ratio IC50” value is on record as 56.
`COc1cc2c(cc1OC)[C@@H]1c3cccc(OC)c3N(CCCn3c(C)[n+](CC(=O)c4ccc5ccccc5c4)c4ccccc43)C[C@@H]1C2`: the IC50 came to 2060 nM in the assay on SW480, 8260 nM in the assay with A549, 5460 nM in assay [1] and 2160 nM with MCF7 [2].
Consider `COc1cccc2c1N(C(=O)CCn1c[n+](CC(=O)c3ccc4ccccc4c3)c3cc(C)c(C)cc31)C[C@@H]1Cc3ccccc3[C@H]21`, for which the IC50 with SW480 was 1350 nM; with A549 it was 1990 nM; in assay [1], 1120 nM; in the assay on MCF7 [2], 1010 nM.
As for `COc1cccc2c1N(C(=O)CCn1cnc3cc(C)c(C)cc31)C[C@@H]1Cc3ccc(Br)cc3[C@H]21`, the IC50 (in the assay with SW480; in the assay with A549; in assay [1]; with MCF7 [2]) was more than 20000 nM in each case.
For the compound `COc1cccc2c1N(CCCn1c[n+](Cc3ccc4ccccc4c3)c3cc(C)c(C)cc31)C[C@@H]1Cc3ccccc3[C@H]21`, the IC50 in the assay with SW480 was determined as 930 nM; in the assay with A549, 1510 nM; in assay [1], 850 nM; in the assay with MCF7 [2] it was 910 nM.
In the case of `COc1cc2c(cc1OC)[C@@H]1c3cccc(OC)c3N(CCCn3c(C)nc4ccccc43)C[C@@H]1C2`, the IC50 (with SW480; in the assay with A549; in assay [1]; in the assay on MCF7 [2]) was more than 20000 nM in each case.
For the compound `COc1ccc(C(=O)C[n+]2c(C)n(CCCN3C[C@@H]4Cc5ccc(Br)cc5[C@@H]4c4cccc(OC)c43)c3ccccc32)cc1`, the IC50 with SW480 amounted to 1240 nM; with A549, 1220 nM; in assay [1] it was 930 nM; with MCF7 [2] it was 1010 nM.
For `COc1cc2c(cc1OC)[C@@H]1c3cccc(OC)c3N(CCCn3c(C)[n+](Cc4ccc5ccccc5c4)c4ccccc43)C[C@@H]1C2`, the IC50 in the assay on SW480 came to 1500 nM; with A549 it was 1530 nM; in assay [1] it was 1130 nM; in the assay with MCF7 [2], 1070 nM.

In general, IC50 refers to the concentration needed to halve the response being measured.
